Assay results from ChEMBL document CHEMBL1144873, “An orally bioavailable oxime ether capsid binder with potent activity against human rhinovirus” (J Med Chem, 2003).
≈ marks a conversion by molar mass, not a printed value.

Experiments:
KB [1] = test: (§1) Cellular toxicity in KB cells; type: functional; settings: Homo sapiens
KB [2] = test: as §1; type: functional; settings: Homo sapiens; remark: listed apart in the source
rhinovirus B14 [3] = test: Anti-HRV activity against HRV-14 strain; type: functional, organism-based, human rhinovirus type 14; settings: Rhinovirus B
rhinovirus A2 [4] = test: Anti-HRV activity against HRV-2 strain; type: functional, organism-based, human rhinovirus type 2; settings: Rhinovirus A
Human rhinovirus 1A = test: Anti-HRV activity against HRV-1A strain; type: functional, organism-based, human rhinovirus type 1
Method in brief: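 Cell-culture cytopathic effect (CPE) inhibition assay adapted from a microplate tissue-culture method. Each test was run in duplicate. EC50 was read both visually and by dye uptake. Results varied by generally no more than one dilution between duplicate runs and between read-out methods.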

MRC5 = test: Cellular toxicity in MRC-5 cells; type: functional; settings: Homo sapiens
rhinovirus A51 = test: Anti-HRV activity against HRV serotype 51; type: functional, organism-based; settings: Rhinovirus A
rhinovirus A16 = test: Anti-HRV activity against HRV serotype 16; type: functional, organism-based; settings: Rhinovirus A
rhinovirus A89 = test: Anti-HRV activity against HRV serotype 89; type: functional, organism-based, human rhinovirus type 89; settings: Rhinovirus A
rhinovirus A39 = test: Anti-HRV activity against HRV serotype 39; type: functional, organism-based; settings: Rhinovirus A
rhinovirus A15 = test: Anti-HRV activity against HRV serotype 15; type: functional, organism-based; settings: Rhinovirus A
rhinovirus B70 = test: Anti-HRV activity against HRV serotype 70; type: functional, organism-based; settings: Rhinovirus B
rhinovirus B72 = test: Anti-HRV activity against HRV serotype 72; type: functional, organism-based; settings: Rhinovirus B
rhinovirus A29 = test: Anti-HRV activity against HRV serotype 29; type: functional, organism-based; settings: Rhinovirus A
rhinovirus A85 = test: Anti-HRV activity against HRV serotype 85; type: functional, organism-based; settings: Rhinovirus A
rhinovirus A2 [5] = test: Anti-HRV activity against HRV serotype 2; type: functional, organism-based, human rhinovirus type 2; settings: Rhinovirus A
rhinovirus A9 = test: Anti-HRV activity against HRV serotype 9; type: functional, organism-based; settings: Rhinovirus A
rhinovirus A59 = test: Anti-HRV activity against HRV serotype 59; type: functional, organism-based; settings: Rhinovirus A
rhinovirus B86 = test: Anti-HRV activity against HRV serotype 86; type: functional, organism-based; settings: Rhinovirus B
rhinovirus B14 [6] = test: Anti-HRV activity against HRV serotype 14; type: functional, organism-based, human rhinovirus type 14; settings: Rhinovirus B
rhinovirus A63 = test: Anti-HRV activity against HRV serotype 63; type: functional, organism-based; settings: Rhinovirus A
rhinovirus A45 = test: Anti-HRV activity against HRV serotype 45; type: functional, organism-based; settings: Rhinovirus A
KB [7] = test: Cellular toxicity against KB cells in HRV-14 strain; type: functional; settings: Homo sapiens
Human rhinovirus sp. = test: Percent inhibition of 100 HRV strains by the compound at a concentration of 0.064 ug/ml; type: functional

Structure (SMILES)	CC50 (KB [1])	CC50 (KB [2])	EC50 (rhinovirus B14 [3])	EC50 (rhinovirus A2 [4])	EC50 (Human rhinovirus 1A)	CC50 (MRC5)	other results
C=CCO/N=C/c1ccc(OCCC2CCN(c3ccc(Cl)nn3)CC2)cc1	0.4 µg/mL (≈ 0.998 µM)	0.5 µg/mL (≈ 1.25 µM)	0.006 µg/mL (≈ 0.015 µM)	0.006 µg/mL (≈ 0.015 µM)			
O=Cc1ccc(OCCC2CCN(c3ccc(Cl)nn3)CC2)cc1		20 µg/mL (≈ 57.8 µM)		2 µg/mL (≈ 5.78 µM)	9.72 µg/mL (≈ 28.1 µM)	> 50 µg/mL	
CCCO/N=C/c1ccc(OCCC2CCN(c3ccc(Cl)nn3)CC2)cc1	0.4 µg/mL (≈ 0.993 µM)	> 1 µg/mL	0.01 µg/mL (≈ 0.0248 µM)	0.004 µg/mL (≈ 0.00993 µM)			
CC(C)O/N=C/c1ccc(OCCC2CCN(c3ccc(Cl)nn3)CC2)cc1	0.7 µg/mL (≈ 1.74 µM)	1 µg/mL (≈ 2.48 µM)	0.018 µg/mL (≈ 0.0447 µM)	0.02 µg/mL (≈ 0.0496 µM)			
CCO/N=C(\C)c1ccc(OCCC2CCN(c3ccc(C)nn3)CC2)cc1	> 1 µg/mL	> 1 µg/mL	0.004 µg/mL (≈ 0.0105 µM)	0.01 µg/mL (≈ 0.0261 µM)			
CO/N=C(\C)c1ccc(OCCC2CCN(c3ccc(C)nn3)CC2)cc1	> 1 µg/mL	> 1 µg/mL	0.023 µg/mL (≈ 0.0624 µM)	0.08 µg/mL (≈ 0.217 µM)			
Clc1ccc(N2CCC(CCOc3ccc(/C=N/OCc4ccccc4)cc3)CC2)nn1	0.6 µg/mL (≈ 1.33 µM)	0.6 µg/mL (≈ 1.33 µM)	0.4 µg/mL (≈ 0.887 µM)	0.9 µg/mL (≈ 2 µM)			
CC(C)S(=O)(=O)n1c(N)nc2ccc(/C(=N/O)c3ccccc3)cc21 [ENVIROXIME]		2 µg/mL (≈ 5.58 µM)		0.009 µg/mL (≈ 0.0251 µM)			
CCOC(=O)c1ccc(OCCC2CCN(c3ccc(Cl)nn3)CC2)cc1		50 µg/mL (≈ 128 µM)		< 0.05 µg/mL	< 0.16 µg/mL	> 50 µg/mL	
CN/N=C/c1ccc(OCCC2CCN(c3ccc(Cl)nn3)CC2)cc1		10 µg/mL (≈ 26.7 µM)		2 µg/mL (≈ 5.35 µM)	1.01 µg/mL (≈ 2.7 µM)	> 50 µg/mL	
Cc1cc(CCCOc2c(C)cc(-c3noc(C(F)(F)F)n3)cc2C)on1 [PLECONARIL]							EC50 (rhinovirus A51): 0.0304 µg/mL (≈ 0.0797 µM); EC50 (rhinovirus A16): 0.108 µg/mL (≈ 0.283 µM); EC50 (rhinovirus A89): 0.0293 µg/mL (≈ 0.0769 µM); EC50 (rhinovirus A39): 0.0449 µg/mL (≈ 0.118 µM); EC50 (rhinovirus A15): 0.0698 µg/mL (≈ 0.183 µM); EC50 (rhinovirus B70): 0.0539 µg/mL (≈ 0.141 µM); EC50 (rhinovirus B72): 0.469 µg/mL (≈ 1.23 µM); EC50 (rhinovirus A29): 0.0454 µg/mL (≈ 0.119 µM); EC50 (rhinovirus A85): 0.034 µg/mL (≈ 0.0892 µM); EC50 (rhinovirus A2 [5]): 0.0265 µg/mL (≈ 0.0694 µM); EC50 (rhinovirus A9): 0.0372 µg/mL (≈ 0.0974 µM); EC50 (rhinovirus A59): 0.387 µg/mL (≈ 1.02 µM); EC50 (rhinovirus B86): 0.07 µg/mL (≈ 0.184 µM); EC50 (rhinovirus B14 [6]): 0.0313 µg/mL (≈ 0.0821 µM); EC50 (rhinovirus A63): 0.0623 µg/mL (≈ 0.163 µM); EC50 (rhinovirus A45): 1.91 µg/mL (≈ 5 µM)
CC/C(=N\OC)c1ccc(OCCC2CCN(c3ccc(Cl)nn3)CC2)cc1	0.6 µg/mL (≈ 1.49 µM)	> 1 µg/mL	0.2 µg/mL (≈ 0.496 µM)	0.4 µg/mL (≈ 0.993 µM)			
CCC/N=C/c1ccc(OCCC2CCN(c3ccc(Cl)nn3)CC2)cc1		30 µg/mL (≈ 77.5 µM)		6 µg/mL (≈ 15.5 µM)	4.12 µg/mL (≈ 10.6 µM)	> 50 µg/mL	
CCOC(=O)c1ccc(OCCC2CCN(c3ccc(C)nn3)CC2)cc1 [PIRODAVIR]			0.0016 µg/mL (≈ 0.00433 µM)		< 0.16 µg/mL	> 50 µg/mL	EC50 (rhinovirus A51): 0.00521 µg/mL (≈ 0.0141 µM); EC50 (rhinovirus A16): 0.0152 µg/mL (≈ 0.0412 µM); EC50 (rhinovirus A89): 0.0057 µg/mL (≈ 0.0154 µM); CC50 (KB [7]): > 1 µg/mL; EC50 (rhinovirus A39): 0.0018 µg/mL (≈ 0.00487 µM); EC50 (rhinovirus A15): 0.00702 µg/mL (≈ 0.019 µM); EC50 (rhinovirus B70): 0.00214 µg/mL (≈ 0.00579 µM); EC50 (rhinovirus B72): 0.0348 µg/mL (≈ 0.0941 µM); EC50 (rhinovirus A29): 0.00374 µg/mL (≈ 0.0101 µM); EC50 (rhinovirus A85): 0.00472 µg/mL (≈ 0.0128 µM); EC50 (rhinovirus A2 [5]): 0.00277 µg/mL (≈ 0.0075 µM); inhibition at 0.064 µg/mL (Human rhinovirus sp.): 80%; EC50 (rhinovirus A9): 0.00205 µg/mL (≈ 0.00555 µM); EC50 (rhinovirus A59): 0.00437 µg/mL (≈ 0.0118 µM); EC50 (rhinovirus B86): 0.00956 µg/mL (≈ 0.0259 µM); EC50 (rhinovirus B14 [6]): 0.00365 µg/mL (≈ 0.00988 µM); EC50 (rhinovirus A63): 0.00083 µg/mL (≈ 0.00225 µM); EC50 (rhinovirus A45): > 5 µg/mL
NNC(=O)c1ccc(OCCC2CCN(c3ccc(Cl)nn3)CC2)cc1		20 µg/mL (≈ 53.2 µM)		4 µg/mL (≈ 10.6 µM)	8.52 µg/mL (≈ 22.7 µM)	> 50 µg/mL	
CO/N=C/c1ccc(OCCC2CCN(c3ccc(C)nn3)CC2)cc1	> 1 µg/mL	> 1 µg/mL	0.004 µg/mL (≈ 0.0113 µM)	0.15 µg/mL (≈ 0.423 µM)			
CCO/N=C/c1ccc(OCCC2CCN(c3ccc(Cl)nn3)CC2)cc1	0.8 µg/mL (≈ 2.06 µM)		0.002 µg/mL (≈ 0.00514 µM)		< 0.16 µg/mL	> 50 µg/mL	
CCC(=O)c1ccc(OCCC2CCN(c3ccc(Cl)nn3)CC2)cc1		7 µg/mL (≈ 18.7 µM)		0.6 µg/mL (≈ 1.6 µM)	< 0.16 µg/mL	> 50 µg/mL	
Cc1ccc(N2CCC(CCOc3ccc(/C=N/O)cc3)CC2)nn1	> 0.25 µg/mL	> 0.25 µg/mL	0.062 µg/mL (≈ 0.182 µM)	> 0.25 µg/mL			
